In PMC11101930 (International Journal for Parasitology: Drugs and Drug …, 2024):
Counter-ions that a name gives are not always drawn. Like-named read-outs stand apart in the source and are kept apart here.

Columns and labels:
[1] = tested on: newly transformed schistosomula (NTS); experiment: In vitro screening of newly transformed schistosomula; type: cell-based, Schistosoma mansoni; conditions: 72 h, read-out: NTS EC50
In short: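 Cercariae shed from Biomphalaria glabrata under light for 4 h were mechanically transformed and kept in M199 with 5% FCS, antibiotic mastermix and pen./strep. at 37 °C, 5% CO2. 40–50 larvae per well were exposed to 10, 7.5, 5, 3.75, 2.5, 1 or 0.25 μM test compound, with DMSO (<1%) as control. Viability was scored visually at 24 and 72 h (0–3, 0.5 steps), and the assay was repeated once. Scores were normalized to vehicle, and EC50 came from a four- or two-parameter sigmoid least-squares fit.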

[2] = tested on: adult S. mansoni; experiment: In vitro screening of adult S. mansoni worms, visual viability scoring; type: cell-based; conditions: Schistosoma mansoni, 72 h, read-out: Adult S. mansoni EC50
In short: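 Adult worms were recovered from mouse mesenteric veins at day 49 post-infection and held in RPMI 1640 with 5% FCS and antibiotics at 37 °C, 5% CO2. Two worm pairs per well were exposed to 40, 30, 20, 10, 7.5, 5, 2.5 or 1 μM test compound, with DMSO (<1%) as control. Viability was scored visually at 24 and 72 h (0–3, 0.5 steps). Duplicates, repeated once. Scores were normalized to vehicle, and EC50 came from a four-parameter sigmoid fit (two-parameter if not applicable).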

[3] = Metabolic stability assay in murine liver microsomes; type: in vitro ADME; conditions: for Microsomal stability t1/2: murine liver microsomes, 1 μM, 37 °C
In short: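 Test compound (1 μM) was incubated at 37 °C with mouse liver microsomes (0.5 mg/ml protein) in potassium phosphate buffer, pH 7.4, with 1.0 mM EDTA. Reactions were started with NADPH and quenched with ice-cold acetonitrile every 15 min up to 1 h. Depletion was followed by LC-MS/MS (ESI+, C18) against internal standards. A first-order exponential decay fit gave t1/2, and CLint was derived assuming hepatic blood flow of 90 ml/min/kg.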

[4] = tested on: S. mansoni; experiment: In vivo efficacy study in S. mansoni-infected mice; parameters: species or system Schistosoma mansoni; conditions: single oral gavage, 200 mg/kg (1) or 100 mg/kg (19); for Mean number of worms (SD): 21 days post-dosing
In short: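 Female NMRI mice (three weeks old, acclimatized one week) were each infected with 100 cercariae subcutaneously in the nuchal fold. At day 49 they received one oral gavage of test compound in Tween 80/ethanol (70:30, 10% of volume) plus tap water (sonicated, 35 °C); there were four mice per group and four untreated controls. Mice were killed 21 days post-dosing, and worms from mesenteric veins and liver were sexed, counted, and classed as dead or alive. Worm burden reduction was based on living worms versus controls, with a Kruskal-Wallis test.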

[5] = tested on: P. falciparum D6 strain; experiment: Antimalarial activity against P. falciparum D6 strain; type: cell-based, Plasmodium falciparum; conditions: among the 11 compounds most active against adult S. mansoni

SMILES	EC50 ([1]; Schistosoma mansoni) [µM]	EC50 [2] [µM]	other results
Cl.N#Cc1cc(C=NNC(=N)NN=Cc2ccc(F)c(C#N)c2)ccc1F [Compound 1, 2,2’-Bis[(3-cyano-4-fluorophenyl)methylene]carbonimidic Dihydrazide Hydrochloride]	1.25	5.46	Microsomal stability t1/2 [3]: 3.1 h; Tolerability in mice [4]: well tolerated; Mean number of worms (SD) [4]: 24.3 (4.3); Antimalarial activity in vitro and in vivo (ranking) [5]: most potent antimalarial activity in vitro and in vivo
N=C(NN=Cc1ccc(C(F)(F)F)cc1)NN=Cc1ccc(C(F)(F)F)cc1 [Compound 12, 2,2’-Bis[(4-trifluoromethylphenyl)methylene]carbonimidic Dihydrazide Hydrochloride]	6.23	–	–
N=C(NN=Cc1ccc(OC(F)(F)F)cc1)NN=Cc1ccc(OC(F)(F)F)cc1 [Compound 16, 2,2’-Bis[(4-trifluoromethoxyphenyl)methylene]carbonimidic Dihydrazide Hydrochloride]	3.31	8.06	–
N=C(NN=CCc1ccc(OC(F)(F)F)cc1)NN=CCc1ccc(OC(F)(F)F)cc1 [Compound 17, 2,2’-Bis[(4-trifluoromethoxyphenyl)ethylidene]carbonimidic Dihydrazide Hydrochloride]	2.01	4.91	–
N=C(NN=Cc1ccc(OC(F)F)cc1)NN=Cc1ccc(OC(F)F)cc1 [Compound 18, 2,2’-Bis[(4-difluoromethoxyphenyl)methylene]carbonimidic Dihydrazide Hydrochloride]	4.63	5.12	–
Cl.N=C(NN=CCc1ccc(OC(F)F)cc1)NN=CCc1ccc(OC(F)F)cc1 [Compound 19, 2,2’-Bis[(4-difluoromethoxyphenyl)ethylidene]carbonimidic Dihydrazide Hydrochloride]	2.79	2.78	Tolerability in mice [4]: well tolerated; Mean number of worms (SD) [4]: 28.3 (10.6)
Cl.N#Cc1cccc(C=NNC(=N)NN=Cc2cccc(C#N)c2)c1 [Compound 21, 2,2’-Bis[(3-cyanophenyl)methylene]carbonimidic Dihydrazide Hydrochloride]	1.66	4.04	Microsomal stability t1/2 [3]: 0.967 h
N#Cc1cccc(CC=NNC(=N)NN=CCc2cccc(C#N)c2)c1 [Compound 23, 2,2’-Bis[(3-cyanophenyl)ethylidene]carbonimidic Dihydrazide Hydrochloride]	1.12	2.69	–
N=C(NN=Cc1ccc(-c2ccccc2)cc1)NN=Cc1ccc(-c2ccccc2)cc1 [Compound 26, 2,2’-Bis[(4-diphenyl)methylene]carbonimidic Dihydrazide Hydrochloride]	–	–	EC50 ([1]; four- (a) or two-parameter (b) sigmoid fit): 4.43 µM
N=C(NN=Cc1ccc([N+](=O)[O-])cc1)NN=Cc1ccc([N+](=O)[O-])cc1 [Compound 27, 2,2’-Bis[(4-nitrophenyl)methylene]carbonimidic Dihydrazide Hydrochloride]	5.71	–	–
N=C(NN=Cc1ccc(N2CCOCC2)cc1)NN=Cc1ccc(N2CCOCC2)cc1 [Compound 33, 2,2’-Bis[(4-morpholinophenyl)methylene]carbonimidic Dihydrazide Hydrochloride]	2.44	6.45	–
COc1cc(OC)c(CC=NNC(=N)NN=CCc2cc(Cl)c(OC)cc2OC)cc1Cl [Compound 37, 2,2’-Bis[(2,4-dimethoxy-5-chlorophenyl)ethylidene]carbonimidic Dihydrazide Hydrochloride]	2.7	–	–
N=C(N/N=C/c1cccc([N+](=O)[O-])c1)N/N=C/c1cccc([N+](=O)[O-])c1 [Compound 49, N',2-bis((E)-3-nitrobenzylidene)hydrazine-1-carboximidhydrazide Hydrochloride]	3.3	9.47	–
N=C(N/N=C/c1cccc(-c2ccccc2)c1)N/N=C/c1cccc(-c2ccccc2)c1 [Compound 52, (E)-N'-((E)-[1,1'-biphenyl]-3-ylmethylene)-2-([1,1'-biphenyl]-3-ylmethylene)hydrazine-1-carboximidhydrazide Hydrochloride]	3.09	7.57	–
N=C(N/N=C/c1ccc(-c2ccc(F)cc2)cc1)N/N=C/c1ccc(-c2ccc(F)cc2)cc1 [Compound 53, (E)-2-((4'-fluoro-[1,1'-biphenyl]-4-yl)methylene)-N'-((E)-(4'-fluoro-[1,1'-biphenyl]-4-yl)methylene)hydrazine-1-carboximidhydrazide Hydrochloride]	3.37	–	–
N=C(N/N=C/c1ccc(Oc2ccccc2)cc1)N/N=C/c1ccc(Oc2ccccc2)cc1 [Compound 57, N',2-bis((E)-4-phenoxybenzylidene)hydrazine-1-carboximidhydrazide Hydrochloride]	3.84	7.07	–
N=C(N/N=C/c1ccc(Oc2ccc(F)cc2)cc1)N/N=C/c1ccc(Oc2ccc(F)cc2)cc1 [Compound 58, N',2-bis((E)-4-(4-fluorophenoxy)benzylidene)hydrazine-1-carboximidhydrazide Hydrochloride]	4.51	8.59	–
N=C(N/N=C/c1ccc(Oc2ccc(Cl)cc2)cc1)N/N=C/c1ccc(Oc2ccc(Cl)cc2)cc1 [Compound 59, N',2-bis((E)-4-(4-chlorophenoxy)benzylidene)hydrazine-1-carboximidhydrazide Hydrochloride]	2.7	5.52	–
N=C(N/N=C/c1ccc2ccccc2n1)N/N=C/c1ccc2ccccc2n1 [Compound 62, (E)-N'-((E)-quinolin-2-ylmethylene)-2-(quinolin-2-ylmethylene)hydrazine-1-carboximidhydrazide Hydrochloride]	2.5	7.49	–
N=C(N/N=C/c1cnc2ccccc2c1)N/N=C/c1cnc2ccccc2c1 [Compound 63, (E)-N'-((E)-quinolin-3-ylmethylene)-2-(quinolin-3-ylmethylene)hydrazine-1-carboximidhydrazide Hydrochloride]	0.65	–	–
N=C(N/N=C/c1ccnc2ccccc12)N/N=C/c1ccnc2ccccc12 [Compound 64, (E)-N'-((E)-quinolin-4-ylmethylene)-2-(quinolin-4-ylmethylene)hydrazine-1-carboximidhydrazide Hydrochloride]	1.57	–	–
N#Cc1cc(/C=N/NC(=N)N/N=C/c2ccc(Cl)c(C#N)c2)ccc1Cl [Compound 71, N',2-bis((E)-4-chloro-3-cyanobenzylidene)hydrazine-1-carboximidhydrazide Hydrochloride]	1.24	–	–
Cl.N#Cc1cc(/C=N/NC(=N)N/N=C/c2ccc(OC(F)(F)F)cc2)ccc1F [Compound 77, N'-((E)-3-cyano-4-fluorobenzylidene)-2-((E)-4-(trifluoromethoxy)benzylidene)hydrazine-1-carboximidhydrazide Hydrochloride]	4.02	6.76	half-life at 1 μM ([3]; mouse, liver microsomes, pH 7.4): 4.66 h
C#CCOc1ccc(/C=N/NC(=N)N/N=C/c2ccc(C(=O)c3ccccc3)cc2)cc1 [Compound 86, N'-((E)-4-benzoylbenzylidene)-2-((E)-4-(prop-2-yn-1-yloxy)benzylidene)hydrazine-1-carboximidhydrazide Hydrochloride]	4.44	–	–
